The list is not random: actives were taken first. Their share in the collection is about 3.3%.
5HT1a ag = human 5-HT1a receptor agonists, primary screen, cell-based, CHO, Ga15 NFAT-bla reporter; 65,000 tested, 0.56% active; 5-hydroxytryptamine receptor 1A (Homo sapiens), P08908; AID 567, 2006; activation, % at 10 µM; CHO 5-HT1a Ga15 NFAT-bla reporter, FRET ratio; 0% basal, 100% maximal reference agonist;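 active means activation above the screen-wide mean activation plus 3 SD, cut at about 19% in these data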
Target sequence (P08908 whole entry, looked up): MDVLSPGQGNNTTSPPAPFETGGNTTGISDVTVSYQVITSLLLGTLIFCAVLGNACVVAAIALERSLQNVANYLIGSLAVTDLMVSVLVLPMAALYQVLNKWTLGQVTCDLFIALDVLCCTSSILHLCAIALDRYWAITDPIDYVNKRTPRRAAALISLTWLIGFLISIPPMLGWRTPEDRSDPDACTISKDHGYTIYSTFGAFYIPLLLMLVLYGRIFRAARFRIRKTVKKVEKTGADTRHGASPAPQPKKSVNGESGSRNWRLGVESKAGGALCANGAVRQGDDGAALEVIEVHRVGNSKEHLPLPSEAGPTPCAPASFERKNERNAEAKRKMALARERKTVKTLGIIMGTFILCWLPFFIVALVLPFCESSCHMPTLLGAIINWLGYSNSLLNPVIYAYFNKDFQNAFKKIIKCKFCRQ
HEK293 NFkB inh = inhibitors of PMA/ionomycin-induced NF-kB reporter, primary screen, antigen receptor NF-kB inhibitor project, cell-based, HEK-293 luciferase reporter, luminescence; inhibition, % at 3 µM; 62,000 tested, 0.21% active; HEK-293 NF-kB luciferase reporter;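 active means inhibition above the mean of all tested compounds plus 3 SD, cut at about 40% in these data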
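Signal: luciferase luminescence; Material: HEK-293 cells with stable firefly luciferase reporter driven by four HIV NF-kB elements; Probe or stimulus: PMA with ionomycin; Replication: tested once; Times: 1 h compound pretreatment, then 16 h stimulation at 37 °C, 5% CO2; Benchmarks: DMSO and 10 µM reference inhibitor; Evaluation: per-plate % inhibition versus controls.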
5HT1a antag = human 5-HT1a receptor antagonists, primary screen, cell-based, CHO, Ga15 NFAT-bla reporter. 5-hydroxytryptamine receptor 1A (Homo sapiens), P08908. CHO 5-HT1a Ga15 NFAT-bla reporter, antagonist mode. inhibition, % at 10 µM. 62,000 tested, 0.68% active. AID 612, 2007;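 active means inhibition above the mean of all tested compounds plus 3 SD, cut at about 43% in these data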;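 further: receptor stimulated by 5-CT agonist at 100 nM near EC80; beta-lactamase reporter measured by ratiometric fluorescence of a cleavable substrate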
HTR1E antagonist = 5-HT1E receptor antagonists, primary screen, cell-based, HTS. 5-hydroxytryptamine receptor 1E (Homo sapiens), P28566. CHO 5-HT1E Ga15 NFAT-bla reporter, FRET, antagonist. inhibition, % at 6 µM. 65,000 tested, 0.99% active;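 active means inhibition above a set limit, the mean inhibition across every tested compound plus 3 SD, cut at about 29% in these data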;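 further: signal is the 460 over 535 nm emission ratio of beta-lactamase substrate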
HTR1E agonist = 5-HT1E receptor agonists, primary screen, cell-based, HTS; 5-hydroxytryptamine receptor 1E (Homo sapiens), P28566; CHO 5-HT1E Ga15 NFAT-bla reporter, FRET; 0% DMSO wells, 100% control agonist wells; activation, % at 6 µM; 65,000 tested, 0.69% active; AID 574, 2007;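 active means activation above a set limit, the screen-wide mean activation plus 3 SD, cut at about 8.5% in these data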
Jurkat viability = cytotoxicity toward Jurkat T cells, primary screen, cytotoxicity control, cell-based, Jurkat E6.1, 60K MLSMR library; Jurkat E6.1 viability, ATP luminescence, 48 h; inhibition, % at 4 µM; 56,000 tested, 1.2% active; AID 463, 2006;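 active means inhibition above the mean inhibition of all tested compounds plus 3 SD, cut at about 28% in these data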
A number is an active result; . = inactive; / = no result shown.

SMILES	5HT1a ag	HEK293 NFkB inh	5HT1a antag	HTR1E antagonist	HTR1E agonist	Jurkat viability
NC(=O)C1CCN(C(=O)C2c3ccccc3C(=O)N3CCc4ccccc4C23)CC1 (stereo not drawn)	.	.	.	.	.	.
COCCCN(C(C)=O)c1nc(-c2ccc(OC)cc2)cs1	.	.	.	.	.	57.0
CN(C)Cc1cc(CCNC(=O)c2ccc(Cl)cc2)ccc1O	.	.	.	.	14	.
Cc1cccc(OCc2nnc(SCc3cc(=O)n4cc(Br)ccc4n3)o2)c1	.	.	.	.	.	.
Cc1cc2nnc(SCC(=O)NCc3ccco3)n2c2ccccc12	.	.	.	.	.	83.8
O=c1c2ccccc2nc(-c2ccco2)n1Cc1ccccc1	.	.	.	.	.	/
N#Cc1c(N)nc(SCc2ccccc2)c(C#N)c1-c1ccco1	.	.	.	.	.	.
COc1ccc(S(=O)(=O)Nc2cc(Cl)ccc2OC)cc1	.	.	.	30.2	.	76.1
COc1ccc(Nc2nc(N3CCCC3)nc3ccccc23)c(OC)c1	.	.	.	.	.	28
O=C1c2ccccc2NC(c2ccco2)N1O (stereo not drawn)	.	.	.	.	.	.
COc1ccc(-c2csc(N(CCCN(C)C)C(=O)c3cccs3)n2)cc1	.	.	.	.	.	.
CN(C)CCOc1ccccc1Cc1ccccc1	.	/	/	.	16	/
O=c1cc(-c2ccccc2)[nH]c2nc3ccccc3n12	.	.	.	.	.	46.7
CCn1c(SCC(=O)N2CCOCC2)nc2c(c1=O)SC(C)C2 (stereo not drawn)	.	.	.	.	.	.
COc1ccc(C2N=C(c3ccccc3)C(C)(C)N2O)cc1OC (stereo not drawn)	.	.	.	.	.	.
CSCC[C@H](NC(=O)OC(C)(C)C)c1nnc(SCC(=O)Nc2ccc(C)cc2C)o1	.	.	.	.	.	/
CC(=O)Oc1ccc(-c2nc(-c3cccnc3)no2)cc1	.	.	.	.	.	.
COc1ccc(OC)c(NS(=O)(=O)c2ccc(N3CCCC3=O)cc2)c1	.	/	/	47.6	.	/
COc1ccccc1C(=O)n1nc(-c2ccccc2)nc1NCc1ccco1	.	.	44.4	.	.	.
O=C(Nc1ccc(Cc2ccc(NC(=O)C3CC3)c(O)c2)cc1O)C1CC1	.	.	.	.	.	.
CN(C)CCOC(=O)CCc1ccccc1	.	.	.	.	.	.
CCOC(=O)C(C)Oc1cccc2c(=O)n(CC(=O)NCc3ccco3)ccc12 (stereo not drawn)	.	.	.	38.3	.	96.4
Cn1c(=O)cc(SCC(=O)NCCCN2CCN(c3ccccc3F)CC2)c2ccccc21	.	.	60.3	.	.	.
O=C(Nc1ccccn1)C(NS(=O)(=O)c1cccc2nsnc12)c1ccccc1 (stereo not drawn)	.	.	.	.	.	.
COc1ccccc1CC1(C)NC(=O)N(CC(=O)N2CC(C)OC(C)C2)C1=O (stereo not drawn)	.	.	.	.	.	/
SMILES	5HT1a ag	HEK293 NFkB inh	5HT1a antag	HTR1E antagonist	HTR1E agonist	Jurkat viability
COc1ccc(Cl)cc1S(=O)(=O)n1cnc2ccccc21	.	.	.	.	.	53.2
Cc1cc(NC(=O)COc2cccc(Oc3ccccc3)c2)no1	.	.	.	.	.	49.7
Cc1cccc(-c2noc(CCCC(=O)Nc3cccnc3)n2)c1	.	.	.	.	.	.
CCOC(=O)N1CCN(C(=O)c2ccccc2CCc2ccccc2)CC1	.	.	.	.	.	.
Fc1cccc(-c2cc3nc4c(c(N5CCOCC5)n3n2)CCCC4)c1	.	.	.	30	.	.
O=C1C2C3C=CC(CO)(O3)C2C(=O)N1c1ccccc1-c1ccccc1 (stereo not drawn)	.	.	104	103	.	61
O=C(O)CCCC(=O)Nc1nc(-c2ccccc2)cs1	.	.	.	.	25.9	.
CCNC(=O)CSc1nc2cc(OC)c(OC)cc2c(=O)n1CCC1=CCCCC1	.	.	.	.	.	.
CCOc1ccc(Cl)cc1S(=O)(=O)n1cnc2ccccc21	.	.	.	.	.	51.3
COC(=O)c1nnn(-c2nonc2N)c1CSc1ccc(Cl)cc1	.	.	.	29.7	.	.
Cc1nc(NC2=NCN(CC3CCCO3)CN2)nc2ccccc12 (stereo not drawn)	.	.	.	.	.	.
COc1ccc(S(=O)(=O)NCC2CCC(C(=O)N3CCC4(CC3)OCCO4)CC2)cc1 (stereo not drawn)	.	.	.	.	.	/
CCOC(=O)N1CCN(C(=O)c2ccccc2-c2ccccc2)CC1	.	.	.	.	.	79.0
CC(=O)c1cn(CC(=O)Nc2ccccc2)c2ccccc12	.	.	.	.	.	37.2
COn1c(SCC(=O)N(C)C)nc2ccccc2c1=O	.	.	.	.	.	.
CSc1ccccc1C(=O)NCc1ccc2c(c1)OCO2	.	.	.	.	.	.
Cc1sc2ncnc(SCc3ccco3)c2c1C	.	.	.	.	.	.
CC(=O)OC(C(=O)NC1CCCCC1)c1ccc(C)cc1 (stereo not drawn)	.	.	.	.	31.9	.
C=CCNc1nc2c3ccccc3n(C(C)=O)c2s1	.	.	.	.	.	.
CCCCC(=O)NCCc1cc2c(OC)ccc(OC)c2[nH]c1=O	.	.	.	.	.	.
COc1cc(C)c(Cl)cc1S(=O)(=O)NCc1ccncc1	.	.	.	.	.	66.7
N#Cc1c(N)nc(SC2CCCCC2=O)c(C#N)c1-c1ccco1 (stereo not drawn)	.	.	.	42	.	/
COc1ccc(C(=O)NC(=O)Nc2cc(C)ccn2)cc1	.	58.9	.	.	.	.
CCOC(=O)CSC1=C(C#N)C(c2ccc(Cl)cc2)CC(=O)N1 (stereo not drawn)	.	.	.	.	.	.
CCCCCCn1c2c(c(=N)c3c1CCC3)CCC2	.	.	.	.	.	91.0
CCCCNc1cc(C)nc(NCc2ccccc2)n1	.	.	.	.	.	34
COc1ccccc1-c1cc(-c2cc(Cl)ccc2O)n[nH]1	.	/	/	.	.	/
